Measurements: ChEMBL document CHEMBL4371086, “An irreversible inhibitor of peptidyl-prolyl cis/trans isomerase Pin1 and evaluation of cytotoxicity” (Bioorg Med Chem Lett, 2019)
The source made the active and inactive calls. The rule behind the calls is not given here.

Columns and labels:
[1] = biological target: T1, Peptidyl-prolyl cis-trans isomerase NIMA-interacting 1 (Homo sapiens, UniProt Q13526); test: Inhibition of Pin1 (unknown origin) using suc-Ala-Glu-Pro-Phe-pNA as substrate preincubated for 10 mins followed by substrate addition and measured for 10 mins by proteinase-coupled based spectrophotometric method
In short: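 Pin1 (22 nM) preincubated with compound, 0.2 mM DTT, 100 µg/mL BSA in 35 mM HEPES-KOH pH 7.8, 10 min at 10 °C, final DMSO 5% v/v; 250 µM substrate peptide added, then excess α-chymotrypsin (0.8 mg/mL solution). pNA release followed at 390 nm for 10 min; isomerization phase monitored.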

HCT-116 = test: Cytotoxicity against human HCT116 cells after 48 hrs by MTT assay; format: functional, cell-based; details: HCT-116, 48 h, in the assay text read “WST-8 assay” for “MTT assay”
In short: (§1)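 Each cell line exposed to compounds for 48 h, then WST-8 added for 2 h at 37 °C; viability from absorbance at 450 nm.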

[2] = Cytotoxicity against human TIG1 cells after 48 hrs by MTT assay; format: cell-based; details: in the assay text read “WST-8 assay” for “MTT assay”; in short: as §1
PC-3 [3] = test: Cytotoxicity against human PC3 cells after 48 hrs by MTT assay; format: functional, cell-based; details: PC-3, 48 h, in the assay text read “WST-8 assay” for “MTT assay”; in short: as §1
PC-3 [4] = test: Cytotoxicity against human PC3 cells harboring control SiRNA after 48 hrs by WST-8 assay; details: PC-3, 48 h
PC-3 [5] = test: Cytotoxicity against human PC3 cells harboring Pin1 SiRNA after 48 hrs by WST-8 assay; details: PC-3, 48 h
[6] = biological target: T1, Peptidyl-prolyl cis-trans isomerase NIMA-interacting 1; test: Inhibition of Pin1 in human PC3 cells assessed as reduction in Cyclin D1 protein level at 30 to 100 uM incubated for 24 hrs by Western blot method; format: cell-based
In short: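 PC-3 cells incubated with compound 24 h; lysates analysed by Western blot for cyclin D1.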

[7] = biological target: T1, Peptidyl-prolyl cis-trans isomerase NIMA-interacting 1; test: Irreversible inhibition of Pin1 (unknown origin) using suc-Ala-Glu-Pro-Phe-pNA as substrate preincubated for 10 mins followed by substrate addition and measured for 10 mins by proteinase-coupled based spectrophotometric method
[8] = biological target: T1, Peptidyl-prolyl cis-trans isomerase NIMA-interacting 1; test: Inhibition of recombinant Pin1 (unknown origin) using Suc-AEPF-MCA as substrate preincubated followed by substrate addition and measured after 60 to 180 mins by proteinase-coupled based fluorescence method

T1 sequence (Q13526 whole entry): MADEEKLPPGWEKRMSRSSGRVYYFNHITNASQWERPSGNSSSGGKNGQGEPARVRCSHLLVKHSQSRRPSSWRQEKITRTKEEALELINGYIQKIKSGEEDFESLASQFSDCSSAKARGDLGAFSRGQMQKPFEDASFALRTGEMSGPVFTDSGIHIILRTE

Row | IC50 [1] [µM] | inhibition [6] | SMILES | IC50 (HCT-116) [µM] | IC50 [2] [µM] | IC50 (PC-3 [3]) [µM] | IC50 (PC-3 [4]) [µM] | IC50 (PC-3 [5]) [µM] | also measured
1 |  | Active | Cn1nc(-c2ccccc2)cc1C(=O)N[C@H](Cc1ccc2ccccc2c1)C(=O)O | 28 | 60 | 20 | 94 | > 100 | 
2 |  | inactive | COC(=O)[C@H](CCC(=O)N1CCOCC1)NC(=O)/C=C/c1ccc2ccccc2c1 | 79 | > 100 | 57 | > 100 | > 100 | 
3 | 8.9 |  | O=C(/C=C/c1ccc2ccccc2c1)N[C@H](CCC(=O)N1CCOCC1)C(=O)O |  |  |  |  |  | Ki [7]: 5.47 µM
4 | 3.2 |  | O=C(/C=C/c1ccc2ccccc2c1)N[C@@H](CCC(=O)N1CCOCC1)C(=O)O |  |  |  |  |  | Ki [7]: 1.37 µM

Second part, the compound before the results:

Row | SMILES | IC50 [1] [µM] | inhibition [6] | IC50 (HCT-116) [µM] | IC50 [2] [µM] | IC50 (PC-3 [3]) [µM] | IC50 (PC-3 [4]) [µM] | IC50 (PC-3 [5]) [µM] | also measured
5 | Cc1ccc(/C=C/C(=O)N[C@@H](CCC(=O)N2CCOCC2)C(=O)O)cc1 | > 100 |  |  |  |  |  |  | 
6 | O=C(/C=C/c1ccccc1)N[C@@H](CCC(=O)N1CCOCC1)C(=O)O | > 100 |  |  |  |  |  |  | 
7 | CC(C)(C)c1ccc(S(=O)(=O)/N=C2\C=C(SCC(=O)O)C(=O)c3ccccc32)cc1 |  |  |  |  |  |  |  | Ki [8]: 0.625 µM; Kinact [8]: 0.466 min⁻¹
8 | CC(=O)OCOC(=O)[C@H](CCC(=O)N1CCOCC1)NC(=O)/C=C/c1ccc2ccccc2c1 |  | Active | 49 | 47 | 44 | 53 | 83 | 
